Reference: ChEMBL document CHEMBL4732237, “Discovery of 4-alkoxy-2-aryl-6,7-dimethoxyquinolines as a new class of topoisomerase I inhibitors endowed with potent in vitro anticancer activity” (2021)

What was measured:
Assay type in all cases: functional
NCI-H522 = assay: Growth inhibition of human NCI-H522 cells incubated for 48 hrs by sulforhodamine B assay
Summary of the method: (§1)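 NCI five-dose screen (0.01–100 µM; five concentrations plus control). Cells grown in RPMI 1640/5% FBS/2 mM L-glutamine and preincubated 24 h, with time-zero plates TCA-fixed. Drug exposure 48 h at 37 °C, followed by SRB protein staining and reading at 515 nm. GI50 is the concentration at [(Ti-Tz)/(C-Tz)]×100 = 50.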

SF-295 = assay: Growth inhibition of human SF-295 cells incubated for 48 hrs by sulforhodamine B assay; summary of the method: as §1
SR = assay: Growth inhibition of human SR cells incubated for 48 hrs by sulforhodamine B assay; summary of the method: as §1
Malme-3M = assay: Growth inhibition of human Malme-3M cells incubated for 48 hrs by sulforhodamine B assay; summary of the method: as §1
CAKI-1 = assay: Growth inhibition of human CAKI-1 cells incubated for 48 hrs by sulforhodamine B assay
Summary of the method: (§2)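 NCI five-dose screen covering 0.01–100 µM, prepared as 10-fold or ½-log dilutions from DMSO stock. Cells in RPMI 1640 with 5% FBS were exposed for 48 h at 37 °C after 24 h preincubation. Adherent cells were fixed with TCA (final 10%) and suspension cells were settled before fixing. Stain was SRB, read at 515 nm. GI50 = 50% reduction in net protein increase versus control, with Tz taken at drug addition.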

SNB-19 = assay: Growth inhibition of human SNB-19 cells incubated for 48 hrs by sulforhodamine B assay; summary of the method: as §1
NCI-H23 = assay: Growth inhibition of human NCI-H23 cells incubated for 48 hrs by sulforhodamine B assay; summary of the method: as §1
COLO 205 = assay: Growth inhibition of human COLO 205 cells incubated for 48 hrs by sulforhodamine B assay; summary of the method: as §2
T47D = assay: Growth inhibition of human T47D cells incubated for 48 hrs by sulforhodamine B assay
Summary of the method: (§3)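 NCI five-dose assay, with drug stocks in DMSO diluted in medium to five concentrations (10-fold or ½-log series). Cells in RPMI 1640/5% FBS were pre-incubated 24 h, and time-zero plates were TCA-fixed at drug addition. After 48 h at 37 °C, cells were TCA-fixed, SRB-stained and read at 515 nm. GI50 is from [(Ti-Tz)/(C-Tz)]×100 = 50, TGI from Ti = Tz, and LC50 from [(Ti-Tz)/Tz]×100 = -50.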

A498 = assay: Growth inhibition of human A498 cells incubated for 48 hrs by sulforhodamine B assay; summary of the method: as §3
OVCAR-5 = assay: Growth inhibition of human OVCAR-5 cells incubated for 48 hrs by sulforhodamine B assay; summary of the method: as §1
K562 = assay: Growth inhibition of human K562 cells incubated for 48 hrs by sulforhodamine B assay; summary of the method: as §2
ACHN = assay: Growth inhibition of human ACHN cells incubated for 48 hrs by sulforhodamine B assay; summary of the method: as §2
TK-10 = assay: Growth inhibition of human TK-10 cells incubated for 48 hrs by sulforhodamine B assay; summary of the method: as §3
OVCAR-4 = assay: Growth inhibition of human OVCAR-4 cells incubated for 48 hrs by sulforhodamine B assay; summary of the method: as §1
OVCAR-8 = assay: Growth inhibition of human OVCAR-8 cells incubated for 48 hrs by sulforhodamine B assay; summary of the method: as §1
SK-MEL-2 = assay: Growth inhibition of human SK-MEL-2 cells incubated for 48 hrs by sulforhodamine B assay; summary of the method: as §1
NCI-H460 = assay: Growth inhibition of human NCI-H460 cells incubated for 48 hrs by sulforhodamine B assay; summary of the method: as §1
M14 = assay: Growth inhibition of human M14 cells incubated for 48 hrs by sulforhodamine B assay; summary of the method: as §2
[1] = Growth inhibition of human Prostate tumor cell line incubated for 48 hrs by sulforhodamine B assay
Summary of the method: (§4)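 NCI-60 five-dose screen. Cells in RPMI 1640 with 5% FBS and 2 mM L-glutamine were plated at 5000–40,000 cells/well and preincubated 24 h at 37 °C, 5% CO2. Drugs in DMSO were given at five serial 10-fold or ½-log dilutions for 48 h. Adherent cells fixed with 10% TCA (final); suspension cells fixed after settling. SRB stained; A515. GI50 from [(Ti-Tz)/(C-Tz)]x100 = 50.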

[2] = Growth inhibition of human Breast cancer cell line incubated for 48 hrs by sulforhodamine B assay; summary of the method: as §4
[3] = Growth inhibition of human Renal cancer cell line incubated for 48 hrs by sulforhodamine B assay; summary of the method: as §4
Ovarian cancer cell line = assay: Growth inhibition of human Ovarian cancer cell line incubated for 48 hrs by sulforhodamine B assay; summary of the method: as §4
[4] = Growth inhibition of human leukemia cell line incubated for 48 hrs by sulforhodamine B assay; conditions: leukaemia cell line; summary of the method: as §4
[5] = Growth inhibition of human Non-small cell lung cancer cell line incubated for 48 hrs by sulforhodamine B assay; summary of the method: as §4
Colon cancer cell line = assay: Growth inhibition of human colon cancer cell line incubated for 48 hrs by sulforhodamine B assay; summary of the method: as §4
CNS carcinoma cell = assay: Growth inhibition of human CNS carcinoma cell incubated for 48 hrs by sulforhodamine B assay; summary of the method: as §4
Melanoma cell line = assay: Growth inhibition of human Melanoma cell line incubated for 48 hrs by sulforhodamine B assay; summary of the method: as §4

SMILES	GI50 (NCI-H522)	GI50 (SF-295)	GI50 (SR)	GI50 (Malme-3M)	GI50 (CAKI-1)	GI50 (SNB-19)	GI50 (NCI-H23)	GI50 (COLO 205)	GI50 (T47D)	GI50 (A498)	GI50 (OVCAR-5)	GI50 (K562)	GI50 (ACHN)	GI50 (TK-10)	GI50 (OVCAR-4)	GI50 (OVCAR-8)	GI50 (SK-MEL-2)	GI50 (NCI-H460)	GI50 (M14)	other results
COc1cc2nc(-c3ccc(C(F)(F)F)cc3)cc(OCCCN3CCC(O)CC3)c2cc1OC	4150 nM	1610 nM	274 nM	2650 nM	376 nM	10.5 µM	6160 nM	456 nM	2970 nM	2370 nM	3140 nM	1790 nM	3180 nM	11.5 µM	9.14 µM	1660 nM	3850 nM	835 nM	535 nM	–
COc1cc2nc(-c3ccc(Cl)cc3)cc(OCCCN3CCCCC3)c2cc1OC	3280 nM	1210 nM	373 nM	1740 nM	287 nM	2.98 µM	2950 nM	582 nM	1310 nM	1400 nM	1160 nM	1220 nM	2450 nM	3.73 µM	3.85 µM	1770 nM	2750 nM	842 nM	412 nM	–
COc1cc2nc(-c3ccc(Cl)cc3)cc(OCCCN3CCC(O)CC3)c2cc1OC	2190 nM	1660 nM	373 nM	1890 nM	416 nM	3.19 µM	2830 nM	532 nM	2260 nM	1520 nM	1160 nM	1630 nM	2430 nM	2.14 µM	4.34 µM	2000 nM	2070 nM	955 nM	591 nM	–
COc1cc2nc(-c3ccc(C(F)(F)F)cc3)cc(OCCCN3CCCC3)c2cc1OC	1740 nM	328 nM	133 nM	1010 nM	188 nM	2.77 µM	1910 nM	401 nM	472 nM	1580 nM	803 nM	475 nM	812 nM	3.24 µM	3.71 µM	806 nM	1930 nM	528 nM	336 nM	LC50 (concentration killing 50% of cells) [1]: 89.5 µM; TGI [1]: 16.8 µM; LC50 [2]: 40.8 µM; TGI [2]: 6.8 µM; LC50 (concentration giving 50% net cell kill) [3]: 40.1 µM; TGI [3]: 10.2 µM; LC50 (Ovarian cancer cell line): 81 µM; TGI (Ovarian cancer cell line): 28.1 µM; LC50 [4]: 81.6 µM; TGI [4]: 6.17 µM; LC50 (concentration killing 50% of cells) [5]: 57.9 µM; TGI [5]: 12.7 µM; LC50 (Colon cancer cell line): 50.4 µM; TGI (Colon cancer cell line): 8.07 µM; LC50 (CNS carcinoma cell): 44.9 µM; TGI (CNS carcinoma cell): 11.7 µM; LC50 (50% lethal concentration) (Melanoma cell line): 23.7 µM; TGI (Melanoma cell line): 4.08 µM
